In ChEMBL document CHEMBL3046604, “Synthesis and fungistatic activity of new groups of 2,4-dihydroxythiobenzoyl derivatives against phytopathogenic fungi” (J Agric Food Chem, 2003):
Active and inactive are the calls of the source. No cut-off for these calls is given here.

Columns and labels:
Blumeria graminis [1] = experiment: Fungistatic activity against Blumeria graminis infested wheat seedling assessed as inhibition of fungal infection at 500 ug/ml applied as spray after 7 to 14 days under green house conditions relative to control; assay type: functional
Summary of the method: (§1)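 Greenhouse test on healthy wheat seedlings with Erysiphe graminis. At the well-developed first-leaf stage, plants were sprayed with compound solution at 1000 or 500 µg/mL, 10 mL of solution per treatment, with three repeats in 9 cm paraffin cups.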

Blumeria graminis [2] = experiment: Fungistatic activity against Blumeria graminis infested wheat seedling assessed as inhibition of fungal infection at 1000 ug/ml applied as spray after 7 to 14 days under green house conditions relative to control; assay type: functional; summary of the method: as §1
Phytophthora cactorum [3] = experiment: Fungistatic activity against Phytophthora cactorum assessed as mycelial growth inhibition at 20 ug/ml after 4 to 8 days relative to control; assay type: functional; conditions: for inhibition of growth at 20 µg/mL: read-out: GI
Summary of the method: (§2)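 Compound solutions or suspensions were diluted into PDA agar to final 200 or 20 µg/mL and poured into Petri dishes. Once the agar set, mycelium-covered agar disks of the fungus were placed at three sites on the surface. Linear colony growth was measured after 4-8 days, depending on the culture. Inhibition J = [(C − T)/C] × 100 versus untreated control, reported on a four-degree scale.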

Phytophthora cactorum [4] = experiment: Fungistatic activity against Phytophthora cactorum assessed as mycelial growth inhibition at 200 ug/ml after 4 to 8 days relative to control; assay type: functional; conditions: for inhibition of growth at 200 µg/mL: read-out: GI; summary of the method: as §2
Fusarium culmorum [5] = experiment: Fungistatic activity against Fusarium culmorum assessed as mycelial growth inhibition at 20 ug/ml after 4 to 8 days relative to control; assay type: functional; conditions: for inhibition of growth at 20 µg/mL: read-out: GI; summary of the method: as §2
Fusarium culmorum [6] = experiment: Fungistatic activity against Fusarium culmorum assessed as mycelial growth inhibition at 200 ug/ml after 4 to 8 days relative to control; assay type: functional; conditions: for inhibition of growth at 200 µg/mL: read-out: GI; summary of the method: as §2
Rhizoctonia solani [7] = experiment: Fungistatic activity against Rhizoctonia solani assessed as mycelial growth inhibition at 20 ug/ml after 4 to 8 days relative to control; assay type: functional; conditions: for inhibition of growth at 20 µg/mL: read-out: GI; summary of the method: as §2
Rhizoctonia solani [8] = experiment: Fungistatic activity against Rhizoctonia solani assessed as mycelial growth inhibition at 200 ug/ml after 4 to 8 days relative to control; assay type: functional; conditions: for inhibition of growth at 200 µg/mL: read-out: GI; summary of the method: as §2
Botrytis cinerea [9] = experiment: Fungistatic activity against Botryotinia fuckeliana assessed as mycelial growth inhibition at 20 ug/ml after 4 to 8 days relative to control; assay type: functional; conditions: for inhibition of growth at 20 µg/mL: read-out: GI; summary of the method: as §2
Alternaria alternata [10] = experiment: Fungistatic activity against Alternaria alternata assessed as mycelial growth inhibition at 20 ug/ml after 4 to 8 days relative to control; assay type: functional; conditions: for inhibition of growth at 20 µg/mL: read-out: GI; summary of the method: as §2
Botrytis cinerea [11] = experiment: Fungistatic activity against Botryotinia fuckeliana assessed as mycelial growth inhibition at 200 ug/ml after 4 to 8 days relative to control; assay type: functional; conditions: for inhibition of growth at 200 µg/mL: read-out: GI; summary of the method: as §2
[12] = Lipophilicity, log K of the compound in methanol-water mixture by HPLC; assay type: physicochemical
Summary of the method: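 Reversed-phase HPLC on a Hypersil BDS C18 column (5 µm, 150 × 4.6 mm) with UV detection at 320 nm. Samples were dissolved in methanol. Mobile phase was methanol at varying volume fractions in 10 mM acetate buffer pH 4, run at 1 mL/min and room temperature. Dead time was taken from injection of acetone dissolved in water.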

Alternaria alternata [13] = experiment: Fungistatic activity against Alternaria alternata assessed as mycelial growth inhibition at 200 ug/ml after 4 to 8 days relative to control; assay type: functional; conditions: for inhibition of growth at 200 µg/mL: read-out: GI; summary of the method: as §2

Row | Compound | inhibition at 500 µg/mL (Blumeria graminis [1]) [%] | inhibition at 1000 µg/mL (Blumeria graminis [2]) [%] | inhibition of growth at 20 µg/mL (Phytophthora cactorum [3]) [%] | inhibition of growth at 200 µg/mL (Phytophthora cactorum [4]) [%] | inhibition of growth at 20 µg/mL (Fusarium culmorum [5]) [%] | inhibition of growth at 200 µg/mL (Fusarium culmorum [6]) [%] | inhibition of growth at 20 µg/mL (Rhizoctonia solani [7]) [%] | inhibition of growth at 200 µg/mL (Rhizoctonia solani [8]) [%] | inhibition of growth at 20 µg/mL (Botrytis cinerea [9]) [%] | inhibition of growth at 20 µg/mL (Alternaria alternata [10]) [%] | inhibition of growth at 200 µg/mL (Botrytis cinerea [11]) [%] | log K [12] | inhibition of growth at 200 µg/mL (Alternaria alternata [13]) [%] | also measured
1 | Oc1ccc(C(=S)Nc2ccc(Oc3ccccc3)cc2)c(O)c1 | 0 | 0 | 0 | 21 | 0 | 0 | 0 | 21 | 0 | 0 | 0 | 1.305 | 41 | –
2 | CCOc1ccc(C(=O)NNC(=S)c2ccc(O)cc2O)cc1 | – | – | – | – | – | – | – | – | – | – | – | 0.352 | – | –
3 | CC(C)(C)c1nnc(NC(=S)c2ccc(O)cc2O)s1 | 0 | 21 | 0 | 0 | 0 | 0 | 0 | 0 | 0 | 0 | 0 | -0.131 | 0 | –
4 | CCOC(=O)c1c(C)csc1NC(=S)c1ccc(O)cc1O | – | – | – | – | – | – | – | – | – | – | – | -0.28 | – | –
5 | Oc1ccc(C(=S)Nc2ccc(OCc3ccccc3)cc2)c(O)c1 | 0 | 21 | 0 | 41 | 0 | 21 | 0 | 41 | 21 | 0 | 61 | 0.423 | 61 | –
6 | COC(=O)Nc1nc2ccccc2[nH]1 [CARBENDAZIM] | – | – | 81 | 81 | 81 | 81 | 81 | 81 | – | – | – | – | – | growth inhibition (GI) (Botrytis cinerea [9]): inactive; growth inhibition (GI) (Alternaria alternata [10]): inactive; growth inhibition (GI) (Botrytis cinerea [11]): inactive; growth inhibition (GI) (Alternaria alternata [13]): inactive
7 | Oc1ccc(C(=S)n2nnc3cc(Cl)ccc32)c(O)c1 | 0 | 21 | 21 | 81 | 0 | 81 | 21 | 81 | 21 | 0 | 81 | 0.936 | 81 | –
8 | CC(C)(C)c1cc(NC(=S)c2ccc(O)cc2O)no1 | 0 | 21 | 0 | 61 | 21 | 61 | 0 | 41 | 0 | 21 | 41 | -0.302 | 61 | –
9 | Oc1ccc(C(=S)Nc2ccccc2-c2ccccc2)c(O)c1 | 0 | 21 | 41 | 81 | 0 | 61 | 0 | 61 | 0 | 0 | 61 | 0.118 | 61 | –
10 | Oc1ccc(C(=S)n2c(Cl)nc3ccccc32)c(O)c1 | 0 | 41 | 21 | 81 | 0 | 81 | 21 | 81 | 0 | 21 | 81 | 0.378 | 81 | –
11 | Oc1ccc(C(=S)NNc2nncc3ccccc23)c(O)c1 | – | – | – | – | – | – | – | – | – | – | – | 0.228 | – | –
12 | COc1ccc(COC(=O)NNC(=S)c2ccc(O)cc2O)cc1 | – | – | – | – | – | – | – | – | – | – | – | 0.103 | – | –
13 | Oc1ccc(C(=S)Nc2ccccc2Sc2ccc(Cl)cc2)c(O)c1 | 0 | 0 | 0 | 0 | 0 | 21 | 0 | 21 | 0 | 0 | 0 | 0.446 | 41 | –
14 | Oc1ccc(C(=S)NC(=S)c2cccnc2)c(O)c1 | 0 | 21 | 0 | 81 | 0 | 81 | 0 | 61 | 0 | 0 | 81 | 0.751 | 61 | –
15 | O=C(Nc1ccccc1)c1ccccc1NC(=S)c1ccc(O)cc1O | 0 | 41 | 0 | 61 | 0 | 61 | 21 | 61 | 0 | 0 | 41 | -0.37 | 61 | –
16 | O=C(NNC(=S)c1ccc(O)cc1O)c1ccncc1 | – | – | – | – | – | – | – | – | – | – | – | -0.21 | – | –
17 | O=C(CC(=O)c1ccc(NC(=S)c2ccc(O)cc2O)cc1)Nc1ccccc1Cl | – | – | – | – | – | – | – | – | – | – | – | -0.29 | – | –
18 | O=C(OC/C=C/c1ccccc1)c1ccccc1NC(=S)c1ccc(O)cc1O | 21 | 21 | 41 | 81 | 41 | 81 | 21 | 81 | 21 | 41 | 61 | 0.488 | 61 | –
19 | CCOC(=O)Cc1csc(NC(=S)c2ccc(O)cc2O)n1 | 0 | 21 | 0 | 41 | 0 | 0 | 0 | 0 | 0 | 0 | 0 | 0.048 | 21 | –
20 | Oc1ccc(C(=S)NNC(=S)Nc2ccc(F)cc2)c(O)c1 | 0 | 0 | 0 | 0 | 0 | 0 | 0 | 0 | 0 | 0 | 0 | 0.24 | 21 | –
21 | Oc1ccc(C(=S)NC2=NN(c3ccccc3)CC2)c(O)c1 | – | – | – | – | – | – | – | – | – | – | – | 0.643 | – | –
22 | CC12CC1(C)C(=O)N(c1cc(Cl)cc(Cl)c1)C2=O (stereo unspecified) [PROCYMIDONE] | – | – | – | – | – | – | – | – | 81 | 81 | 81 | – | 81 | growth inhibition (GI) (Phytophthora cactorum [3]): inactive; growth inhibition (GI) (Phytophthora cactorum [4]): inactive; growth inhibition (GI) (Fusarium culmorum [5]): inactive; growth inhibition (GI) (Fusarium culmorum [6]): inactive; growth inhibition (GI) (Rhizoctonia solani [7]): inactive; growth inhibition (GI) (Rhizoctonia solani [8]): inactive
